Tests used:
[1] = system: NSCLC HCC827 cell line harboring EGFR-sensitive mutants; conditions: ref [14],[15]; cited from earlier work
[2] = assay type: in vivo, human
Outline: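 Urine and feces were collected until cumulative recovery exceeded 80% of dose and fell below 1% of dose per day on 2 consecutive days. Radioactivity was counted by liquid scintillation: urine directly, feces after homogenization with solvent and combustion with CO2 trapping. Each interval's excretion was expressed relative to the actual administered radioactivity (vial content minus residue), then summed cumulatively.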

[3] = system: T790M-mutant NSCLC cell line H1975; conditions: ref [14],[15]; cited from earlier work
NSCLC = conditions: ref [15], cited from earlier work
[4] = Plasma pharmacokinetics of unlabeled almonertinib and metabolite HAS-719; assay type: in vivo, human
Outline: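 Four healthy fasted male volunteers received one oral [14C]-labeled suspension of the test compound (110 mg/50 µCi) and ate lunch 4 h after dosing. Blood (7 mL) was drawn predose and at 1–504 h, centrifuged (3,000 rpm, 10 min) and stored at –20 °C. Parent and metabolite were quantified by validated LC-MS/MS. Noncompartmental parameters are reported as mean ± SD.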

[5] = system: T790M-mutant NSCLC cell line LU1868; conditions: ref [14],[15]; cited from earlier work

Main excretion route ([2]; 0–504 hours): mainly excreted via feces | Cumulative excretion rate of drug TRA (urine + feces) ([2]; 0–504 hours after administration, % of dose): 90.19%±4.18% | Cumulative excretion rate in feces ([2]; 0–504 hours, % of dose): 84.75%±3.35% | Cumulative excretion rate in urine ([2]; 0–504 hours, % of dose): 5.44%±0.83% | CL/F ([4]; LC-MS/MS, single oral 110 mg/50 µCi, mean±SD): 36.8 ± 10.8 L/h | AUC(0-inf) ([4]; male, human, po, 110 mg): 3160 ng·h/mL | AUC(0-t) ([4]; male, human, po, 110 mg): 2900 ng·h/mL | Cmax ([4]; male, human, po, 110 mg): 119 ± 27.7 ng/mL | Tmax ([4]; male, human, po, 110 mg): 5.25 ± 3.2 h | Vd/F ([4]; male, human, po, 110 mg): 1270 L | half-life ([4]; male, human, po, 110 mg): 25 ± 6.41 h
Structure (SMILES): C=CC(=O)Nc1cc(Nc2nccc(-c3cn(C4CC4)c4ccccc34)n2)c(OC)cc1N(C)CCN(C)C [HS-10296, almonertinib]
Growth inhibition [1]: potently inhibited the growth | Growth inhibition [3]: potently inhibited the growth | Tolerability (NSCLC; 26 patients, 55, 110, 220, 260 mg, single or multiple dose): well tolerated | Dose linearity of metabolism (NSCLC; 55–260 mg): linear trend | Antitumor activity (NSCLC; NSCLC patients, dose-escalation cohort): preliminary antitumor activity | Growth inhibition [5]: potently inhibited the growth
